This note sets out measurements from ChEMBL document CHEMBL3526142, “Biotransformation of a novel antimitotic agent, I-387, by mouse, rat, dog, monkey, and human liver microsomes and in vivo pharmacokinetics in mice” (Drug Metab Dispos, 2011).

A word on the Cmax: it is the maximum level reached in the sampled fluid or tissue. Broadly, the Tmax is the time at which the peak concentration occurs. By bioavailability is commonly meant the share of a dose that reaches the circulation, judged against a reference dose that is usually intravenous. For orientation: MRT inf means the average time that molecules of a dose stay in the body. For orientation: AUC(0-inf) means total exposure, with the tail of the curve extrapolated. One may read the inhibition in vivo as the change of the read-out against control, counted positive when it falls. As a reminder, the clearance is the rate of elimination divided by the concentration.

Series [1] in a line: Cmax in ICR mouse at 1 mg/kg, po via gavage by LC-MS/MS analysis. The series is classed as ADME, organism-based. Also on record: dose 1 mg/kg, route oral. The settings on record: in vivo. The method, boiled down:
(§1)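 Male ICR mice (5–6 weeks, 20–25 g), single doses of 1, 5 or 15 mg/kg in 10% DMSO/PEG300, given iv by tail vein, ip, or orally by gavage. Three to four mice per time point, euthanized under isoflurane, blood drawn from posterior vena cava. Plasma protein precipitated with acetonitrile containing internal standard, then LC-MS/MS (MRM m/z 388.2→192). Noncompartmental analysis of mean concentration-time data, AUCinf by trapezoidal rule with extrapolation, CL = dose/AUCinf, Cmax read from the curve. F = (AUCnon-iv × dose iv)/(AUCiv × dose non-iv). n = 3 per dose group.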

The nature of series [2]: Tmax in ICR mouse at 1 mg/kg, ip by LC-MS/MS analysis. The series is classed as ADME, organism-based. On the set-up: dose 1 mg/kg, route intraperitoneal. The following applies: in vivo. The gist of the method:
(§2)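 Male ICR mice (20–25 g) given the compound intraperitoneally or by gavage in 10% DMSO/PEG300. Three to four mice were sacrificed per time point and plasma collected from the vena cava. Plasma was precipitated with acetonitrile containing internal standard and analysed by LC-MS/MS. Noncompartmental analysis of mean concentration-time data: terminal t1/2 = ln2/λz; Tmax by inspection; n = 3/dose group.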

Series [3] can be described thus: Bioavailability in ICR mouse at 1 mg/kg, ip by LC-MS/MS analysis. The series is classed as ADME, organism-based. The following applies: in vivo. The method, boiled down: as §1
Series [4] can be described thus: Mean residence time (infinity) in ICR mouse at 5 mg/kg, po via gavage by LC-MS/MS analysis. The series is classed as ADME, organism-based. On the set-up: dose 5 mg/kg, route oral. The following applies: in vivo. The gist of the method:
as §1

Series [5] in a line: Metabolic stability in rat liver microsomes assessed as half life during phase 1 at 0.5 uM by LC-MS/MS analysis in presence of 3 mM NADPH and absence of UDPGA. The following applies: read-out: alphat1/2. The series is classed as ADME. The gist of the method:
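Pooled liver microsomes at 1 mg/ml protein with 3 mM NADPH, 0.5 μM substrate in 65 mM potassium phosphate pH 7.4, 1% methanol, 37°C. Incubations stopped at 10, 20, 30, 60 and 90 min with ice-cold acetonitrile plus internal standard, then LC-MS/MS of parent remaining relative to time 0. Half-life from a two-parameter single exponential decay fit; n = 2 to 3.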
On the technique in general: Liver microsomes are vesicles of endoplasmic reticulum, rich in cytochrome P450 enzymes.

Series [6] in a line: AUC (infinity) in ICR mouse at 15 mg/kg, po via gavage by LC-MS/MS analysis. The settings on record: plasma. On the set-up: time infinity, dose 15 mg/kg, route oral. Type of series: ADME, organism-based. The method, boiled down: as §1
The nature of series [7]: AUC (infinity) in ICR mouse at 1 mg/kg, ip by LC-MS/MS analysis. The series is classed as ADME, organism-based. On the set-up: time infinity, dose 1 mg/kg, route intraperitoneal. The settings on record: plasma. The gist of the method: as §1
Series [8] in a line: Tmax in ICR mouse at 5 mg/kg, po by LC-MS/MS analysis. Type of series: ADME, organism-based. On the set-up: dose 5 mg/kg, route oral. The following applies: in vivo. The gist of the method:
(§3)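 Male ICR mice (5–6 weeks, 20–25 g) dosed by gavage in 10% DMSO in PEG300. Three to four mice per time point were euthanized under isoflurane and blood taken from the posterior vena cava. Plasma was acetonitrile-precipitated and analysed by LC-MS/MS (MRM m/z 388.2→192). Tmax read by visual inspection. F = (AUC_oral × dose_iv)/(AUC_iv × dose_oral), with AUC_inf by trapezoidal rule; n = 3/dose group.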

Series [9] in a line: Antitumor activity against human PC3 cells xenografted in nu/nu mouse assessed as decrease in tumor growth at 10 mg/kg, ip 2 days per week for weeks. Type of series: functional. The following applies: PC-3, ip, 48 h, route intraperitoneal.
A short description of series [10]: Metabolic stability in mouse liver microsomes assessed as half life during phase 1 and 2 at 0.5 uM by LC-MS/MS analysis in presence of 3 mM NADPH and […] UDPGA. The following applies: read-out: alphat1/2. The series is classed as ADME.
Series [11] is described as follows: Cmax in ICR mouse at 1 mg/kg, ip by LC-MS/MS analysis. The series is classed as ADME, organism-based. Also on record: dose 1 mg/kg, route intraperitoneal. The settings on record: in vivo. The method, boiled down: as §1
Series [12] in a line: Mean residence time (infinity) in ICR mouse at 1 mg/kg, po via gavage by LC-MS/MS analysis. The series is classed as ADME, organism-based. On the set-up: dose 1 mg/kg, route oral. The following applies: in vivo. The gist of the method: as §1
Series [13] in a line: Clearance in ICR mouse at 5 mg/kg, iv by LC-MS/MS analysis. Type of series: ADME, organism-based. The following applies: in vivo. On the set-up: dose 5 mg/kg, route intravenous. The method, boiled down:
as §1

Series [14] in a line: Tmax in ICR mouse at 15 mg/kg, ip by LC-MS/MS analysis. On the set-up: dose 15 mg/kg, route intraperitoneal. Type of series: ADME, organism-based. The settings on record: in vivo. The gist of the method: as §2
A short description of series [15]: AUC (infinity) in ICR mouse at 1 mg/kg, po via gavage by LC-MS/MS analysis. Also on record: time infinity, dose 1 mg/kg, route oral. Type of series: ADME, organism-based. The following applies: plasma. The method, boiled down:
as §1

Series [16] is described as follows: Mean residence time (infinity) in ICR mouse at 5 mg/kg, iv by LC-MS/MS analysis. The series is classed as ADME, organism-based. On the set-up: dose 5 mg/kg, route intravenous. The settings on record: in vivo. The gist of the method: as §1
Series [17] is described as follows: Tmax in ICR mouse at 1 mg/kg, po by LC-MS/MS analysis. The following applies: in vivo. Type of series: ADME, organism-based. On the set-up: dose 1 mg/kg, route oral. The method, boiled down: as §3
Series [18] in a line: Metabolic stability in monkey liver microsomes assessed as half life during phase 1 and 2 at 0.5 uM by LC-MS/MS analysis in presence of 3 mM NADPH and […] UDPGA. Type of series: ADME, Macaca mulatta. The settings on record: rhesus monkey, read-out: alphat1/2.
Series [19] can be described thus: Volume of distribution at steady state in ICR mouse at 15 mg/kg, iv by LC-MS/MS analysis. Type of series: ADME, organism-based. On the set-up: dose 15 mg/kg, route intravenous. The following applies: in vivo, read-out: Vdss. The method, boiled down: (§4)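 Tail-vein injection in male ICR mice (5–6 weeks), vehicle 10% DMSO in PEG300. Serial terminal sampling of 3–4 mice per time point, with posterior vena cava blood. Plasma was acetonitrile-precipitated and measured by LC-MS/MS. Noncompartmental analysis of mean data: t1/2 = ln2/λz, CL = dose/AUC_inf, Vd_ss = CL × MRT_inf; n = 3/dose group.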

Series [20] in a line: AUC (infinity) in ICR mouse at 5 mg/kg, iv by LC-MS/MS analysis. Type of series: ADME, organism-based. On the set-up: time infinity, dose 5 mg/kg, route intravenous. The settings on record: plasma. The method, boiled down:
as §1

A short description of series [21]: Terminal half life in ICR mouse at 1 mg/kg, iv by LC-MS/MS analysis. Type of series: ADME, organism-based. On the set-up: dose 1 mg/kg, route intravenous. The settings on record: in vivo, read-out: beta t1/2 (converted). The method, boiled down: as §4
Series [22] is described as follows: Cmax in ICR mouse at 5 mg/kg, po via gavage by LC-MS/MS analysis. On the set-up: dose 5 mg/kg, route oral. The settings on record: in vivo. Type of series: ADME, organism-based. The gist of the method: as §1
Series [23] in a line: Oral bioavailability in ICR mouse at 1 mg/kg via gavage after 30 mins by LC-MS/MS analysis. The settings on record: in vivo. Type of series: ADME, organism-based. The gist of the method: as §3
Series [24] is described as follows: Plasma concentration in ICR mouse at 15 mg/kg, ip measured for 30 hrs by LC-MS/MS analysis. Type of series: ADME, organism-based. Also on record: dose 15 mg/kg, route intraperitoneal. The gist of the method:
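Male ICR mice given 15 mg/kg intraperitoneally in 10% DMSO/PEG300. Plasma from 3–4 mice per time point was collected via the posterior vena cava, protein-precipitated with acetonitrile plus internal standard, and quantified by LC-MS/MS (MRM m/z 388.2→192).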

Molecules are shown by their SMILES. Where only a bound is given, the exact number is not on record here.

Regarding `COc1cc(C(=O)c2cccc(-c3cc4ccccc4[nH]3)c2)cc(OC)c1OC`, the figures for the Cmax in series [1], in series [11] and in series [22] were 30 ng/mL, 250 ng/mL and 100 ng/mL, respectively. For the same molecule, the Tmax in series [2] is 5 min; in series [8], 30 min; in [14], 10 min; in series [17] it was 30 min. The results for the bioavailability in series [3] and in series [23] were 65% and 24%, respectively. Further, the MRT inf turned out to be 534 min in series [4], 540 min in series [12] and 198 min in series [16]. For the same molecule, the half-life at 0.5 µM turned out to be 42 min in [5], 39 min in series [10] and 11 min in series [18]. The AUC(0-inf) was 1070 ng·h/mL in series [6], 400 ng·h/mL in [7], 148 ng·h/mL in series [15] and 3950 ng·h/mL in [20]. The inhibition in vivo at 10 mg/kg in [9] worked out at 68%. For the same molecule, in [13], the clearance amounted to 22 mL/min/kg. Besides, the Vd in series [19] is 9.8 L/kg. Further, in [21], the half-life is 420 min. Also, in series [24], the concentration at 30 h was above 71 ng/mL.
